Calls of active or inactive are those of the source. The calls are words filed in the database; no cut-off is given here.
Experiments:
[1] = Toxicity in ip dosed Swiss mouse assessed as induction of motor performance impairment measured within 60 seconds measured at 0.25 hrs of time to peak effect by Chimney test; assay type: organism-based; details: in vivo
How it was run: (§1)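 Neurotoxicity was measured i.p. in mice by the chimney test for motor impairment. It was given as the median neurotoxic dose (TD50, mg/kg) at the time of peak effect.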

Mus musculus [2] = experiment: Anticonvulsant activity in Swiss mouse assessed as protection against seizures at 100 mg/kg, ip dosed 0.25 hrs before initiation of maximal electroconvulsions by maximal electroshock test; assay type: functional
How it was run: (§2)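 Mice were dosed i.p. at a fixed 300 or 100 mg/kg (6 Hz: 100 mg/kg only). Protection was then scored against MES, sc PTZ or 6 Hz seizures at pretreatment times of 0.25, 0.5, 1 and 2 h. Groups were four mice, scored as number protected / number tested. This also gives the time course and time of peak effect.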

Mus musculus [3] = experiment: Anticonvulsant activity in Swiss mouse model of 6 Hz psychomotor seizure mode assessed as protection against seizures at 100 mg/kg, ip dosed 0.25 hrs before 6 Hz electrical stimulation by 6 Hz test; assay type: functional; how it was run: as §2
Mus musculus [4] = experiment: Anticonvulsant activity in Swiss mouse assessed as protection against seizures at 100 mg/kg, ip dosed 2 hrs before initiation of maximal electroconvulsions by maximal electroshock test; assay type: functional; how it was run: as §2
Mus musculus [5] = experiment: Anticonvulsant activity in Swiss mouse model of 6 Hz psychomotor seizure mode assessed as protection against seizures at 100 mg/kg, ip dosed 1 hr before 6 Hz electrical stimulation by 6 Hz test; assay type: functional; how it was run: as §2
Mus musculus [6] = organism: Mus musculus; experiment: Protective index, ratio of neurotoxic TD50 in Swiss mouse by Chimney test to anticonvulsant ED50 in Swiss mouse measured at 0.25 hrs of time to peak effect by maximal electroshock test
How it was run: (§3)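 Protective index was calculated as TD50 (chimney test, mouse, i.p.) divided by ED50 from the matching MES, sc PTZ or 6 Hz test, both taken at the time of peak effect.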

Rattus norvegicus [7] = organism: Rattus norvegicus; experiment: Inhibition of [125I]omega-conotoxin GVIA binding to N-type calcium channel in rat cerebral cortex synaptosomes at 100 uM incubated for 30 mins by scintillation counting based radioligand displacement assay; assay type: subcellular
Rattus norvegicus [8] = organism: Rattus norvegicus; experiment: Inhibition of [125I]omega-conotoxin GVIA binding to N-type calcium channel in rat cerebral cortex synaptosomes at 200 uM incubated for 30 mins by scintillation counting based radioligand displacement assay; assay type: subcellular
Mus musculus [9] = experiment: Anticonvulsant activity in Swiss mouse assessed as protection against seizures at 100 mg/kg, ip dosed 0.5 hrs before initiation of maximal electroconvulsions by maximal electroshock test; assay type: functional; how it was run: as §2
Mus musculus [10] = experiment: Anticonvulsant activity in Swiss mouse assessed as protection against seizures at 300 mg/kg, ip dosed 0.25 hrs before initiation of maximal electroconvulsions by maximal electroshock test; assay type: functional; how it was run: as §2
Mus musculus [11] = experiment: Anticonvulsant activity in Swiss mouse assessed as protection against seizures at 300 mg/kg, ip dosed 1 hr before pentylenetetrazole challenge by subcutaneous pentylenetetrazole seizure test; assay type: functional; how it was run: as §2
Mus musculus [12] = experiment: Anticonvulsant activity in Swiss mouse assessed as protection against seizures at 300 mg/kg, ip dosed 0.5 hrs before initiation of maximal electroconvulsions by maximal electroshock test; assay type: functional; how it was run: as §2
Mus musculus [13] = experiment: Anticonvulsant activity in Swiss mouse assessed as protection against seizures at 100 mg/kg, ip dosed 1 hr before pentylenetetrazole challenge by subcutaneous pentylenetetrazole seizure test; assay type: functional; how it was run: as §2
Mus musculus [14] = experiment: Anticonvulsant activity in ip dosed Swiss mouse assessed as protection against seizures measured at 0.25 hrs of time to peak effect by 6 Hz test by 6 Hz psychomotor seizure test; assay type: functional
How it was run: (§4)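 Median effective doses (ED50, mg/kg) were determined i.p. in mice at the time of peak effect in the MES, sc PTZ or 6 Hz tests. Only compounds giving at least 50% protection at 100 mg/kg in that test were taken forward.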

Mus musculus [15] = experiment: Anticonvulsant activity in ip dosed Swiss mouse assessed as protection against seizures measured at 0.5 hrs of time to peak effect by 6 Hz test by 6 Hz psychomotor seizure test; assay type: functional; how it was run: as §4
Mus musculus [16] = experiment: Anticonvulsant activity in ip dosed Swiss mouse assessed as protection against seizures measured at 0.5 hrs of time to peak effect by maximal electroshock test; assay type: functional; how it was run: as §4
Rattus norvegicus [17] = organism: Rattus norvegicus; experiment: Inhibition of [3H]BTX binding to sodium channel site 2 in rat cerebral cortex synaptosomes at 100 uM incubated for 60 mins by scintillation counting based radioligand displacement assay; assay type: subcellular
How it was run: (§5)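 Synaptoneurosomal preparations from rat cerebral cortex were used. The read-out was inhibition of specific [3H]BTX binding to the voltage-sensitive sodium channel (site 2), expressed as % inhibition of control specific binding. Compounds were tested at 1, 10, 100 and 500 μM. Inhibition above 50% was taken as significant.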

Mus musculus [18] = experiment: Anticonvulsant activity in ip dosed Swiss mouse assessed as protection against seizures measured at 0.25 hrs of time to peak effect by maximal electroshock test; assay type: functional; how it was run: as §4
Mus musculus [19] = experiment: Anticonvulsant activity in Swiss mouse assessed as protection against seizures at 100 mg/kg, ip dosed 2 hrs before pentylenetetrazole challenge by subcutaneous pentylenetetrazole seizure test; assay type: functional; how it was run: as §2
Mus musculus [20] = experiment: Anticonvulsant activity in Swiss mouse assessed as protection against seizures at 300 mg/kg, ip dosed 0.25 hrs before pentylenetetrazole challenge by subcutaneous pentylenetetrazole seizure test; assay type: functional; how it was run: as §2
Mus musculus [21] = experiment: Anticonvulsant activity in Swiss mouse assessed as protection against seizures at 300 mg/kg, ip dosed 2 hrs before initiation of maximal electroconvulsions by maximal electroshock test; assay type: functional; how it was run: as §2
Rattus norvegicus [22] = organism: Rattus norvegicus; experiment: Inhibition of [3H]BTX binding to sodium channel site 2 in rat cerebral cortex synaptosomes at 500 uM incubated for 60 mins by scintillation counting based radioligand displacement assay; assay type: subcellular; how it was run: as §5
Mus musculus [23] = organism: Mus musculus; experiment: Protective index, ratio of neurotoxic TD50 in Swiss mouse by Chimney test to anticonvulsant ED50 in Swiss mouse measured at 0.25 hrs of time to peak effect by 6 Hz test by 6 Hz psychomotor seizure test; assay type: functional; how it was run: as §3
Mus musculus [24] = experiment: Anticonvulsant activity in Swiss mouse assessed as protection against seizures at 300 mg/kg, ip dosed 2 hrs before pentylenetetrazole challenge by subcutaneous pentylenetetrazole seizure test; assay type: functional; how it was run: as §2
[25] = Toxicity in ip dosed Swiss mouse assessed as induction of motor performance impairment measured within 60 seconds measured at 0.5 hrs of time to peak effect by Chimney test; assay type: organism-based; details: in vivo; how it was run: as §1
Mus musculus [26] = experiment: Anticonvulsant activity in Swiss mouse assessed as protection against seizures at 300 mg/kg, ip dosed 1 hr before initiation of maximal electroconvulsions by maximal electroshock test; assay type: functional; how it was run: as §2
Mus musculus [27] = experiment: Anticonvulsant activity in Swiss mouse model of 6 Hz psychomotor seizure mode assessed as protection against seizures at 100 mg/kg, ip dosed 0.5 hrs before 6 Hz electrical stimulation by 6 Hz test; assay type: functional; how it was run: as §2
Mus musculus [28] = experiment: Anticonvulsant activity in Swiss mouse assessed as protection against seizures at 300 mg/kg, ip dosed 0.5 hrs before pentylenetetrazole challenge by subcutaneous pentylenetetrazole seizure test; assay type: functional; how it was run: as §2
Mus musculus [29] = experiment: Anticonvulsant activity in Swiss mouse model of 6 Hz psychomotor seizure mode assessed as protection against seizures at 100 mg/kg, ip dosed 2 hrs before 6 Hz electrical stimulation by 6 Hz test; assay type: functional; how it was run: as §2
Mus musculus [30] = experiment: Anticonvulsant activity in Swiss mouse assessed as protection against seizures at 100 mg/kg, ip dosed 0.25 hrs before pentylenetetrazole challenge by subcutaneous pentylenetetrazole seizure test; assay type: functional; how it was run: as §2
Mus musculus [31] = organism: Mus musculus; experiment: Protective index, ratio of neurotoxic TD50 in Swiss mouse by Chimney test to anticonvulsant ED50 in Swiss mouse measured at 0.5 hrs of time to peak effect by 6 Hz test by 6 Hz psychomotor seizure test; assay type: functional; how it was run: as §3
Rattus norvegicus [32] = organism: Rattus norvegicus; experiment: Inhibition of [3H]BTX binding to sodium channel site 2 in rat cerebral cortex synaptosomes at 10 uM incubated for 60 mins by scintillation counting based radioligand displacement assay; assay type: subcellular; how it was run: as §5
Mus musculus [33] = organism: Mus musculus; experiment: Protective index, ratio of neurotoxic TD50 in Swiss mouse by Chimney test to anticonvulsant ED50 in Swiss mouse measured at 0.5 hrs of time to peak effect by maximal electroshock test; how it was run: as §3
Mus musculus [34] = experiment: Anticonvulsant activity in ip dosed Swiss mouse assessed as protection against seizures measured at 0.5 hrs of time to peak effect by subcutaneous pentylenetetrazole seizure test; assay type: functional; how it was run: as §4
Mus musculus [35] = experiment: Anticonvulsant activity in ip dosed Swiss mouse assessed as protection against seizures measured at 0.25 hrs of time to peak effect by subcutaneous pentylenetetrazole seizure test; assay type: functional; how it was run: as §4
Rattus norvegicus [36] = organism: Rattus norvegicus; experiment: Inhibition of [3H]BTX binding to sodium channel site 2 in rat cerebral cortex synaptosomes at 1 uM incubated for 60 mins by scintillation counting based radioligand displacement assay; assay type: subcellular; how it was run: as §5
Mus musculus [37] = experiment: Anticonvulsant activity in Swiss mouse assessed as protection against seizures at 100 mg/kg, ip dosed 1 hr before initiation of maximal electroconvulsions by maximal electroshock test; assay type: functional; how it was run: as §2
Mus musculus [38] = experiment: Anticonvulsant activity in Swiss mouse assessed as protection against seizures at 100 mg/kg, ip dosed 0.5 hrs before pentylenetetrazole challenge by subcutaneous pentylenetetrazole seizure test; assay type: functional; how it was run: as §2
Mus musculus [39] = experiment: Protective index, ratio of neurotoxic TD50 in Swiss mouse by Chimney test to anticonvulsant ED50 in Swiss mouse measured at 0.25 hrs of time to peak effect by subcutaneous pentylenetetrazole seizure test; assay type: functional; how it was run: as §3

COCC(C(=O)N1CCN(c2cccc(C(F)(F)F)c2)CC1)N1C(=O)CCC1=O (racemic)
TD50 at 0.25 h [1]: 203 mg/kg
Activity (Mus musculus [2]): 100%
Activity (Mus musculus [3]): 100%
Activity (Mus musculus [4]): 0%
Activity (Mus musculus [5]): 75%
Ratio TD50/ED50 (Mus musculus [6]): 3.49
inhibition (Rattus norvegicus [7]): inactive
inhibition (Rattus norvegicus [8]): 3.2%
Activity (Mus musculus [9]): 75%
Activity (Mus musculus [10]): 25%
Activity (Mus musculus [11]): 75%
Activity (Mus musculus [12]): 50%
Activity (Mus musculus [13]): 50%
ED50 (Mus musculus [14]): 57.6 mg/kg
ED50 (Mus musculus [15]): > 120 mg/kg
ED50 (Mus musculus [16]): 85.1 mg/kg
inhibition (Rattus norvegicus [17]): 38.7%
ED50 (Mus musculus [18]): 58.1 mg/kg
Activity (Mus musculus [19]): 50%
Activity (Mus musculus [20]): 100%
Activity (Mus musculus [21]): 100%
inhibition (Rattus norvegicus [22]): 77.6%
Ratio TD50/ED50 (Mus musculus [23]): 3.52
Activity (Mus musculus [24]): 75%
TD50 at 0.5 h [25]: 197 mg/kg
Activity (Mus musculus [26]): 100%
Activity (Mus musculus [27]): 100%
Activity (Mus musculus [28]): 100%
Activity (Mus musculus [29]): 25%
Activity (Mus musculus [30]): 50%
Ratio TD50/ED50 (Mus musculus [31]): 2.64
inhibition (Rattus norvegicus [32]): 14.6%
Ratio TD50/ED50 (Mus musculus [33]): 2.32
ED50 (Mus musculus [34]): > 120 mg/kg
ED50 (Mus musculus [35]): > 120 mg/kg
inhibition (Rattus norvegicus [36]): 5.7%
Activity (Mus musculus [37]): 50%
Activity (Mus musculus [38]): 50%

CCC1(C)CC(=O)NC1=O (stereo not drawn) [ETHOSUXIMIDE]
TD50 at 0.25 h [1]: 722 mg/kg
ED50 (Mus musculus [14]): > 200 mg/kg
ED50 (Mus musculus [18]): > 500 mg/kg
ED50 (Mus musculus [35]): 148 mg/kg
Ratio TD50/ED50 (Mus musculus [39]): 4.89

From ChEMBL document CHEMBL3580554, “Design, synthesis, and anticonvulsant activity of new hybrid compounds derived from 2-(2,5-dioxopyrrolidin-1-yl)propanamides and 2-(2,5-dioxopyrrolidin-1-yl)butanamides” (J Med Chem, 2015)
